Most compounds without a hit are left out; they make up all but 2.2% or so of the library.
NadD block: inhibitors of Staphylococcus aureus NadD; purified NadD enzyme, colorimetric absorbance read-out; inhibition, % at 20 µM; 0.78% of 360,000 active; in the data active = inhibition above about 26%
ASAP1 GAP inh: ASAP1 ArfGAP inhibition; Q9ULH1; ASAP1-stimulated ARF1 GTP hydrolysis, GDP FP detection; inhibition, % at 16.5 µM; 0.19% of 360,000 active; in the data active = inhibition above about 25%;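 also: 0% = vehicle with enzyme and substrate and 100% = no enzyme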
Target sequence (Q9ULH1 325-724 limits assumed): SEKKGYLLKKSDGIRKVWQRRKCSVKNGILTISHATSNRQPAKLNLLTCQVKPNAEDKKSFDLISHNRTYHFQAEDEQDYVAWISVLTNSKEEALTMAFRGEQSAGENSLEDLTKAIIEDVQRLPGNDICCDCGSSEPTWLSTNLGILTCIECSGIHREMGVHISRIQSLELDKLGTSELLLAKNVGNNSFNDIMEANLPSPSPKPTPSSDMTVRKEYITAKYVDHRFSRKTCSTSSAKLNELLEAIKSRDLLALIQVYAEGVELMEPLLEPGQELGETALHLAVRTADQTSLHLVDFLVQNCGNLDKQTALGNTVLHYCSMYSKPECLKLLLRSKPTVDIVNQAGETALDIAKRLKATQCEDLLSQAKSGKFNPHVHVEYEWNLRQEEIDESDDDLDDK
ARFGAP1 inhibitor: inhibits rat ARF GTPase activating protein 1; AID 651572; Arfgap1-stimulated ARF1 GTP hydrolysis, GDP FP detection; 0.26% of 360,000 active; inhibition, % at 16.5 µM; Q62848;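 active = inhibition above a per-plate limit, mean inhibition of low control wells plus 3 SD, cut at about 25% in these data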;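 also: 0% = DMSO wells with enzyme and 100% = wells lacking Arfgap1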
Target sequence (Q62848 1-136 limits assumed): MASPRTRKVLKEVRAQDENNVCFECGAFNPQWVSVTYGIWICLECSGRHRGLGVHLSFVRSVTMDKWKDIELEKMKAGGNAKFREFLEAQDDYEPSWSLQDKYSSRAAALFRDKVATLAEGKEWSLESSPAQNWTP
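System: truncated rat Arfgap1 GAP domain / Benchmarks: high control wells lacking Arfgap1, low control full reaction with DMSO / Times: compound-enzyme preincubation 20 min, reaction 120 min, detection 60 min, 25 °C / Repeats: one replicate per compound / Also added: human ARF1(Δ1-17)-GTP substrate / Measured by: Tracer-displacement fluorescence polarization with EDTA stop, 620/688 nm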
rCAG RNA binder: r(CAG) repeat RNA binding; 1.3% of 370,000 active; AID 651821; TO-PRO-1 dye displacement fluorescence; inhibition, % at 3 µM;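 active = inhibition above the plate cutoff, the mean of all test compounds on that plate plus 3 SD, cut at about 35% in these data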;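 also: 0% = DMSO alone and 100% = 100 µM mitoxantrone as full dye displacement; higher means more dye released from RNA so lower well fluorescence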
* marks the source's active call; other numbers are inactive results.

How did O=C(O)CN1C(=O)/C(=C\C(Br)=C\c2ccccc2)SC1=S do in these assays?
NadD block: 2; ASAP1 GAP inh: 16; ARFGAP1 inhibitor: 4; rCAG RNA binder: 50*

What do the screens show for `CC(C)(C)c1ccc(S(=O)(=O)/N=C2\C=C(NS(=O)(=O)c3ccccc3)C(=O)c3ccccc32)cc1`?
NadD block: 40*; ASAP1 GAP inh: -4; ARFGAP1 inhibitor: -2; rCAG RNA binder: 59*

How did Cc1c(N2C(=O)/C(=C\c3cccc4ccccc34)SC2=S)c(=O)n(-c2ccccc2)n1C do in these assays?
NadD block: 42*; ASAP1 GAP inh: -2; ARFGAP1 inhibitor: 6; rCAG RNA binder: 3

How did COc1ccc(CNc2cccc3[nH]c(C(F)(F)F)nc23)cc1 do in these assays?
NadD block: 4; ASAP1 GAP inh: -8; ARFGAP1 inhibitor: 0; rCAG RNA binder: 42*

How did Cc1cc(C)cc(C(=O)OCCN2CCN(C3CN(Cc4cn(Cc5ccccc5F)nn4)S(=O)(=O)C3)CC2)c1 (centres undefined) do in these assays?
rCAG RNA binder: 3

Results for O=[N+]([O-])c1ccc(S(=O)(=O)Nc2ccc(-c3csc(-c4ccccc4)n3)cc2)cc1 ?
ASAP1 GAP inh: 15; ARFGAP1 inhibitor: 24; rCAG RNA binder: 79*

What do the screens show for `Cc1ccc(Nc2nnc(SCC(=O)c3ccc(O)cc3O)s2)cc1`?
NadD block: -2; ASAP1 GAP inh: 11; ARFGAP1 inhibitor: -1; rCAG RNA binder: 56*

How did c1coc(-c2nc3ccccc3nc2-c2ccco2)c1 do in these assays?
NadD block: 2; ASAP1 GAP inh: -3; ARFGAP1 inhibitor: -6; rCAG RNA binder: 52*

What do the screens show for `Nc1ccc(CCn2ccnc2)cc1`?
NadD block: 34*; ASAP1 GAP inh: -12; ARFGAP1 inhibitor: -13; rCAG RNA binder: -2

Results for O=C(N/N=C/c1cc(Br)cc(Br)c1O)c1cccc(N2CCCC2=O)c1 ?
NadD block: 33*; ASAP1 GAP inh: 3; ARFGAP1 inhibitor: -5; rCAG RNA binder: 11

What do the screens show for `O=C(CP(=O)(c1ccccc1)c1ccccc1)N/N=C/c1cc(Br)cc(Br)c1O`?
NadD block: 44*; ASAP1 GAP inh: -1; ARFGAP1 inhibitor: -9; rCAG RNA binder: 4

Results for Cc1ccc(S(=O)(=O)/N=C2\C=C(Nc3ccc(O)cc3)C(=O)c3ccccc32)cc1 ?
NadD block: 6

How did COc1ccc(-n2c(COc3ccc(Cl)cc3)nnc2SCC(=O)Nc2ccc(Oc3ccccc3)cc2)cc1 do in these assays?
rCAG RNA binder: 8

What do the screens show for `COc1ccc2c(c1)c(=O)oc1c(C)c(OC(C)C(=O)N[C@@H](Cc3c[nH]c4ccc(O)cc34)C(=O)O)ccc12` (some centres undefined)?
NadD block: 8; ASAP1 GAP inh: 1; ARFGAP1 inhibitor: -1; rCAG RNA binder: 69*

Results for COc1ccc(-c2oc3c(c2-c2cnc(OC)nc2)C(O)CC3)cc1 (centres undefined) ?
NadD block: -3; ASAP1 GAP inh: -7; ARFGAP1 inhibitor: -1; rCAG RNA binder: 4

What do the screens show for `COc1ccc(/C=C2/SC(=S)N(CCC(=O)O)C2=O)cc1`?
NadD block: -7; ASAP1 GAP inh: -1; ARFGAP1 inhibitor: 4; rCAG RNA binder: 11

What do the screens show for `O=C(CN1CCOCC1)NNC(=S)Nc1ccc(Cl)cc1`?
NadD block: -1; ASAP1 GAP inh: 2; ARFGAP1 inhibitor: -8; rCAG RNA binder: 1

What do the screens show for `COC(=O)C1CN(Cc2ccc(C)cc2)CCS(=O)(=O)N1Cc1cn(Cc2ccc(OC)cc2)nn1` (centres undefined)?
rCAG RNA binder: -1

How did Cc1ccc(-n2nc3ccc(NC(=O)C(C)C)cc3n2)cc1 do in these assays?
NadD block: 0; ASAP1 GAP inh: 1; ARFGAP1 inhibitor: -1; rCAG RNA binder: 0

Results for Cn1c(SCCc2ccccc2)nnc1-c1ccco1 ?
rCAG RNA binder: 5

How did Cc1ccc(-c2csc(/C(C#N)=C(\O)CN3CCN(C(=O)c4ccco4)CC3)n2)cc1 do in these assays?
NadD block: 15; ASAP1 GAP inh: 1; ARFGAP1 inhibitor: 1; rCAG RNA binder: 62*

Results for C=CCN(Cc1ccccc1)C(C#CC(=C)C)Cc1ccccc1 (centres undefined) ?
rCAG RNA binder: 1

How did CCOC(=O)Cn1cc(CN2C(C(=O)OC)CN(CCO)CCS2(=O)=O)nn1 (centres undefined) do in these assays?
rCAG RNA binder: -1

How did O=C(/C=C/c1cc[n+](CC(=O)c2ccc3cccc4c3c2CC4)cc1)c1ccc2cccc3c2c1CC3 do in these assays?
NadD block: 83*

How did CC(C)(C)OC(=O)N[C@H]1C=C[C@@H](CC(=O)OCC(F)(F)F)C1 do in these assays?
ASAP1 GAP inh: 15; ARFGAP1 inhibitor: 14; rCAG RNA binder: 0

What do the screens show for `O=C1[C@@H](Oc2ccccc2)[C@@H](c2ccncc2)N1c1ccncc1`?
NadD block: 0; ASAP1 GAP inh: -2; ARFGAP1 inhibitor: -1; rCAG RNA binder: 4

Results for CC1(C(=O)NS(=O)(=O)c2cccc(Cl)c2)CCN1C(=O)C/C=C/c1ccccc1 (centres undefined) ?
NadD block: 3; ASAP1 GAP inh: 5; ARFGAP1 inhibitor: -5; rCAG RNA binder: 24

What do the screens show for `O=C(NCCc1ccccc1)c1ccc2nc(-c3ccco3)c(-c3ccco3)nc2c1`?
NadD block: 40*

How did COC(=O)c1ccccc1NC1=C/C(=N\S(=O)(=O)c2ccc(C(=O)O)cc2)c2ccccc2C1=O do in these assays?
NadD block: 47*

Results for COc1ccc(CN(CCN2CCOCC2)C(=O)c2cc(F)ccc2C)cc1OC ?
rCAG RNA binder: 1

Results for COC(=O)C1CN(Cc2cn(Cc3ccccc3)nn2)CCS(=O)(=O)N1Cc1ccc(Cl)cc1 (centres undefined) ?
rCAG RNA binder: -2

How did Cc1cc(=O)oc2c3c(ccc12)OC/C3=N/N do in these assays?
NadD block: 24; ASAP1 GAP inh: -10; ARFGAP1 inhibitor: 5; rCAG RNA binder: 41*

Results for Cc1ccc(CN2CCCCC(NC(=O)c3ccc(Br)cc3)C2=O)cc1 (centres undefined) ?
rCAG RNA binder: 1

How did O=C(Nc1ccc(S(=O)(=O)N2CCOCC2)cc1)c1ccc2c(c1)S(=O)(=O)c1ccccc1C2=O do in these assays?
NadD block: 4; ASAP1 GAP inh: -4; ARFGAP1 inhibitor: 15; rCAG RNA binder: 0

Results for O=C(NCC(c1ccco1)N1CCCC1)c1ccc(S(=O)(=O)Nc2ccccc2Cl)cc1 (centres undefined) ?
NadD block: 0; ASAP1 GAP inh: -9; ARFGAP1 inhibitor: 2; rCAG RNA binder: 30
